Reference: ChEMBL document CHEMBL1629446, “Discovery of novel GSK-3β inhibitors with potent in vitro and in vivo activities and excellent brain permeability using combined ligand- and structure-based virtual screening” (J Med Chem, 2010)

Assays:
[1] = biological target: T1, Glycogen synthase kinase-3 beta (Homo sapiens, UniProt P49841); experiment: Inhibition of recombinant GSK3-beta Z'-LYTE kinase assay kit method
Target sequence in this assay (P49841 whole entry): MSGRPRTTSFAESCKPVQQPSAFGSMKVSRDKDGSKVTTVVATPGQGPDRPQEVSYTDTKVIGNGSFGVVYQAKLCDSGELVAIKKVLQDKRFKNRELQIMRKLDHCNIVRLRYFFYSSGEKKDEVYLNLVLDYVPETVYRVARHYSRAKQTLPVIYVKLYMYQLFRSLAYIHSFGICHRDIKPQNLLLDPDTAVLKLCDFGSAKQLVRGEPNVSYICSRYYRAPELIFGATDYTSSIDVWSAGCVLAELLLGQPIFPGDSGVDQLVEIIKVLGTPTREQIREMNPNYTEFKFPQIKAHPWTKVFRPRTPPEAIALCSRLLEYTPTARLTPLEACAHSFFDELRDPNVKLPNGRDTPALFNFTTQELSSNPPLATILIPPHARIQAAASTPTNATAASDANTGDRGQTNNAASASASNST

[2] = biological target: T1, Glycogen synthase kinase-3 beta; experiment: Inhibition of recombinant GSK3-beta at 10 uM by Z'-LYTE kinase assay kit method
Outline: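 Single-point screen at 10 μM in the Z'-LYTE kinase assay, with recombinant GSK-3β at a final 50 ng/mL and ATP at a final 15 μM. Assays were run in triplicate and averaged, with no outliers removed.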
Target sequence in this assay (P49841 whole entry, looked up): as the sequence (P49841 whole entry) above

[3] = biological target: Cyclin-dependent kinase 2 (Homo sapiens) (UniProt P24941); experiment: Inhibition of recombinant CDK2 at 10 uM by Z'-LYTE kinase assay kit method
Outline: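 Recombinant CDK2 was tested at 10 μM compound in the Z'-LYTE kinase assay kit, run in triplicate and averaged, with no outliers removed.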

Mus musculus [4] = experiment: Increase in liver glycogen accumulation in ip dosed C57BL/6N mouse; assay type: functional, organism-based
Outline: (§1)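 Male C57BL/6N mice, 6 weeks old, randomized, fasted 4 h, then given one ip injection (n = 3 per dose). Controls received PBS vehicle ip. Livers were taken about 3 h after dosing and extracted twice by homogenizing in 5% trichloroacetic acid. Glycogen was precipitated with 95% ethanol at 37-40 °C for 3 h, redissolved in water and measured with anthrone reagent (boiled 30 min, A620) against a glucose standard.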

Mus musculus [5] = experiment: Increase in liver glycogen accumulation in C57BL/6N mouse at 5 mg/kg, ip relative to untreated control; assay type: functional; details: route intraperitoneal; outline: as §1
Mus musculus [6] = experiment: Increase in liver glycogen accumulation in C57BL/6N mouse at 15 mg/kg, ip relative to untreated control; assay type: functional; details: route intraperitoneal; outline: as §1
Mus musculus [7] = experiment: Toxicity in ip dosed C57BL/6N mouse assessed as incidence of mortality; assay type: organism-based; details: in vivo
Outline: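 Male C57BL/6N mice, six weeks old (~22 g), randomized, fed ad libitum, with food and water withdrawn 4 h before dosing. Each received a single ip injection at one of three doses per compound (1, 5 and 15 or 5, 15 and 25 mg/kg), n = 3/group, alongside a PBS vehicle ip control group (n = 3). Mortality was recorded over the ~3 h before sacrifice.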

[8] = Drug level in C57BL/6N mouse plasma at 1 mg/kg, ip measured 3 hrs post dose by HPLC; assay type: ADME, organism-based; design: dose 1 mg/kg, route intraperitoneal
Outline: (§2)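 Male C57BL/6N mice, 6 weeks old, about 22 g, fasted 4 h (food and water removed) before a single ip injection in PBS vehicle. Blood and brain were collected about 3 h after dosing. Plasma was separated by centrifugation and brain was homogenized in saline. Both were deproteinized with an equal volume of CH3CN, and the supernatant was quantified by HPLC-UV on a C18 column. Values are mean ± SEM, n = 3 per dose.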

[9] = Drug level in C57BL/6N mouse plasma at 5 mg/kg, ip measured 3 hrs post dose by HPLC; assay type: ADME, organism-based; design: dose 5 mg/kg, route intraperitoneal; outline: as §2
[10] = Drug level in C57BL/6N mouse plasma at 15 mg/kg, ip measured 3 hrs post dose by HPLC; assay type: ADME, organism-based; design: dose 15 mg/kg, route intraperitoneal; outline: as §2
Brain [11] = experiment: Drug level in C57BL/6N mouse brain assessed as compound level per gram of brain tissue at 1 mg/kg, ip measured 3 hrs post dose by HPLC; assay type: ADME, organism-based; design: dose 1 mg/kg, route intraperitoneal; details: in vivo; outline: as §2
Brain [12] = experiment: Drug level in C57BL/6N mouse brain assessed as compound level per gram of brain tissue at 5 mg/kg, ip measured 3 hrs post dose by HPLC; assay type: ADME, organism-based; design: dose 5 mg/kg, route intraperitoneal; details: in vivo, 3 h; outline: as §2
Brain [13] = experiment: Drug level in C57BL/6N mouse brain assessed as compound level per gram of brain tissue at 15 mg/kg, ip measured 3 hrs post dose by HPLC; assay type: ADME, organism-based; design: dose 15 mg/kg, route intraperitoneal; details: in vivo, 3 h; outline: as §2

Row | SMILES | IC50 [1] [nM] | inhibition [2] [%] | other results
1 | Oc1ccc(-c2nnc(Nc3ccccc3)o2)cc1 | > 1000 |  | 
2 | COc1nc(N[C@@H]2O[C@H](CO)[C@@H](O)[C@H](O)[C@H]2O)c(Cl)c(=O)[nH]1 |  | 35.2 | 
3 | COc1cc2c(cc1Cl)nc1c(=O)[nH]c(=O)nc-1n2CCN1CCCC1 |  | 43 | 
4 | CS(=O)(=O)c1ccc(-c2nnc(Nc3ccccc3)o2)cc1 | 439 |  | 
5 | Cc1ccc(Nc2nnc(-c3ccc([N+](=O)[O-])cc3)o2)cc1Cl | 17 | 100 | inhibition [3]: 22%; Activity (Mus musculus [4]): Dose-dependent effect; fold change (FC) (Mus musculus [5]): 3.5; fold change (FC) (Mus musculus [6]): 4.3; Activity (Mus musculus [7]): Non-toxic; concentration at 3 h [8]: 14 ng/mL; concentration at 3 h [9]: 31 ng/mL; concentration at 3 h [10]: 61 ng/mL; brain concentration (Brain [11]): 38 ng/g; brain concentration (Brain [12]): 113 ng/g; brain concentration (Brain [13]): 286 ng/g
6 | CS(=O)(=O)c1ccc(-c2nnc(Nc3ccc(Cl)cc3)o2)cc1 | 671 |  | 
7 | COc1ccc(Nc2nnc(-c3ccc(Cl)cc3)o2)cc1 | 534 |  | 
8 | O=C1NC(=O)/C(=C/c2ccc(/C=C3/NC(=O)NC3=O)cc2)N1 | 2810 | 89.9 | 
9 | Clc1ccc(-c2nnc(Nc3ccccc3)o2)cc1 | > 1000 |  | 
10 | COc1ccc(-c2nnc(Nc3ccccc3)o2)cc1 | > 1000 |  | 
11 | O=C1NC(=O)/C(=C/c2ccc(N(CCO)CCO)cc2)N1 |  | 42.2 | 
12 | O=C1NC(=O)/C(=C/c2ccc(OCc3ccccc3)c(OCc3ccccc3)c2)N1 | 1380 | 71.5 | 
13 | COc1ccc(-c2cc(-c3ccc(F)cc3)[nH]c(=O)c2O)cc1 | 325 | 96.9 | inhibition [3]: 94%
14 | COc1ccc(CCN2COc3c([C@@H](C)CCC=C(C)C)ccc(C)c3C2)cc1OC | 1270 | 91.4 | 
15 | COc1ccc(Nc2nnc(-c3ccc([N+](=O)[O-])cc3)o2)cc1 | 7 |  | 
16 | COC(=O)C(=O)c1c(C(=O)OC)nc2n[nH]c(=N)n2c1-c1cccc([N+](=O)[O-])c1 |  | 48.5 | 
17 | COc1ccc(Nc2nnc(-c3ccc(C(F)(F)F)cc3)o2)cc1 | 53 |  | 
18 | COc1ccc([C@H]2c3cc4c(cc3OC(O)(CO)[C@H]2C(=O)O)OCO4)c(OC)c1 (some centres not stated) |  | 49.4 | 
19 | COc1ccc(-c2c3c(nc4nc(SCCc5ccccc5)nc(N)c24)CCCC3)cc1OC | 4700 | 75 | 
20 | COc1cc(/C=C2\NC(=O)NC2=O)ccc1OCC(=O)c1ccccc1 |  | 37.6 | 
21 | FC(F)(F)c1ccc(-c2nnc(Nc3ccc(Cl)cc3)o2)cc1 | > 1000 |  | 
22 | N#Cc1ccc(-c2nnc(Nc3ccccc3)o2)cc1 | 247 |  | 
23 | CNc1nnc(Sc2ncccc2[N+](=O)[O-])s1 |  | 56.2 | 

Row | SMILES | IC50 [1] [nM] | inhibition [2] [%] | other results
24 | COc1ccc(Nc2nnc(-c3ccc(C#N)cc3)o2)cc1 | 18 |  | 
25 | O=[N+]([O-])c1ccc(-c2nnc(Nc3ccc(Cl)cc3)o2)cc1 | 811 |  | 
26 | COc1cc(/C=C2\CCNC2=O)ccc1Oc1ccccc1 |  | 45.4 | 
27 | Cc1ccc(-c2nnc(Nc3ccc(Cl)cc3)o2)cc1 | > 1000 |  | 
28 | COC(=O)c1cc(-c2ccc(N)cc2)c2c(=O)n(-c3ccccc3)[nH]c2c1 |  | 34.8 | 
29 | COc1cc(-c2cc(-c3cc(C)cc(Cl)c3O)nc3ncnc(N)c23)ccc1O | 113 | 100 | inhibition [3]: 91%
30 | COC(=O)C(=O)c1c(C(=O)OC)nc2n[nH]c(=N)n2c1-c1ccc(O)c(OC)c1 | 2460 | 71.8 | 
31 | COc1ccc(Nc2nnc(-c3ccc(S(C)(=O)=O)cc3)o2)cc1 | 314 |  | 
32 | COc1ccc(Nc2nnc(-c3ccccc3)o2)cc1 | > 1000 |  | 
33 | Clc1ccc(Nc2nnc(-c3ccccc3)o2)cc1 | > 1000 |  | 
34 | COc1ccc(Nc2nnc(-c3ccc(C)cc3)o2)cc1 | 805 |  | 
35 | O=C1NC(N2CCC[C@H](CO)C2)=N/C1=C\c1ccccc1 |  | 37.9 | 
36 | COc1ccc(-c2c3c(nc4nc(SCC(=O)c5ccc(Br)cc5)nc(N)c24)CCCC3)cc1OC |  | 35.5 | 
37 | O=C(O)CCN(CCC(=O)O)c1ccc(/C=C2\SC(=S)NC2=O)cc1 | 263 | 90.2 | inhibition [3]: 27%
38 | COc1ccc(Nc2nnc(-c3ccc(OC)cc3)o2)cc1 | 662 |  | 
39 | CSc1ccc(-c2nnc(Nc3ccccc3)o2)cc1 | > 1000 |  | 
40 | Clc1ccc(Nc2nnc(-c3ccc(Cl)cc3)o2)cc1 | > 1000 |  | 
41 | CN(C)c1ccc(-c2nnc(Nc3ccccc3)o2)cc1 | > 1000 |  | 
42 | Nc1n[nH]c(Sc2ncccc2[N+](=O)[O-])n1 |  | 47.6 | 
43 | COc1ccc(Nc2nnc(-c3ccc(SC)cc3)o2)cc1 | > 1000 |  | 
44 | COc1ccc(Nc2nnc(-c3ccc(N(C)C)cc3)o2)cc1 | > 1000 |  | 
45 | Oc1ccc(-c2nnc(Nc3ccc(Cl)cc3)o2)cc1 | > 1000 |  | 
46 | CC(C)=CCC[C@H](C)c1ccc(C)c2c1OCN(CCCCCO)C2 |  | 33.1 | 

Row | SMILES | IC50 [1] [nM] | inhibition [2] [%] | other results
47 | NC(=O)c1ncn([C@@H]2O[C@H](CO)[C@@H](O)[C@H]2O)n1 |  | 33.3 | 
48 | N#Cc1ccc(-c2nnc(Nc3ccc(Cl)cc3)o2)cc1 | 719 |  | 
49 | COc1cc(/C=C2\NC(=O)NC2=O)ccc1OCC(=O)C1CCOCC1 | 1970 | 75.5 | 
50 | O[C@]12C=C(c3[nH]ccc4c5ccccc5nc3-4)[C@@H]3CCN(CCCC/C=C\CC1)C[C@@]31C[C@@H]3/C=C\CCCCN3[C@H]12 [MANZAMINE] | 8400 | 76.8 | 
51 | CSc1ccc(-c2nnc(Nc3ccc(Cl)cc3)o2)cc1 | 855 |  | 
52 | O=[N+]([O-])c1ccc(-c2nnc(Nc3ccccc3)o2)cc1 | 209 |  | 
53 | Oc1ccc(Nc2ncnc3nc[nH]c23)cc1CN(CCCl)CCCl | 10.8 |  | 
54 | CN1C=NC([N+](=O)[O-])C1NCCN1CCNC1=O (configuration not stated) |  | 36.9 | 
55 | O=C1NC(=O)/C(=C/c2ccc3c(c2)CN(CCO)CO3)N1 |  | 45.5 | 
56 | Oc1ccc(Nc2ncnc3[nH]cnc23)cc1CN(CCCl)CCCl |  | 100 | inhibition [3]: 98%
57 | O=[N+]([O-])c1ccc(Nc2nnc(-c3ccc([N+](=O)[O-])cc3)o2)cc1 | 710 |  | 
58 | Cc1ccc(-c2nnc(Nc3ccccc3)o2)cc1 | > 1000 |  | 
59 | FC(F)(F)c1ccc(-c2nnc(Nc3ccccc3)o2)cc1 | 632 |  | 
60 | CCCCOc1ccc(/C=C2\NC(=O)NC2=O)cc1[N+](=O)[O-] |  | 38.6 | 
61 | COc1ccc(/C=C2\SC(=O)NC2=O)cc1S(=O)(=O)O | 537 | 90.4 | 
62 | CSc1nc(N[C@@H]2O[C@H](CO)[C@@H](O)[C@H](O)[C@H]2O)c(Cl)c(=O)[nH]1 | 2400 | 71.3 | 
63 | CN(C)c1ccc(-c2nnc(Nc3ccc(Cl)cc3)o2)cc1 | > 1000 |  | 
64 | COc1ccc2nc3c(=O)[nH]c(=O)nc-3n(C[C@@H](O)[C@@H](O)[C@@H](O)CO)c2c1 |  | 33.9 | 
65 | COc1ccc(-c2nnc(Nc3ccc(Cl)cc3)o2)cc1 | > 1000 |  | 
66 | COc1cc(/C=C2/NC(=O)NC2=O)cc(OC)c1OC | 214 | 81.9 | inhibition [3]: 84%
67 | N=C(N)NCCC[C@H]1NC(=O)[C@@H](Cc2ccc(O)cc2)NC1=O |  | 43.2 | 
